Measured values from ChEMBL document CHEMBL5230166, “Novel quinoline-piperazine hybrids: the design, synthesis and evaluation of antibacterial and antituberculosis properties” (RSC Med Chem, 2023).
Values after ≈ are worked out from the molar mass of the structure shown.

Tests used:
Format in all cases: functional
[1] = test system: Staphylococcus aureus; assay: Antibacterial activity against methicillin sensitive Staphylococcus aureus ATCC 29213 assessed as inhibition of bacterial growth incubated for 22 to 24 hrs; conditions: time 22-24 hrs
Method in brief: (§1)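 Broth MIC referenced to an earlier protocol. Inocula come from mid-log cultures sub-cultured on soybean casein digest agar, adjusted to McFarland (~10⁸ CFU/mL), then diluted to ~10⁵ CFU/mL. Compounds and controls are serially diluted from 64 to 0.03 µg/mL. Tested in triplicate, read after 22–24 h at 37 °C. MIC is the lowest concentration with no visible growth.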

[2] = test system: Staphylococcus aureus; assay: Antibacterial activity against methicillin resistant Staphylococcus aureus ATCC 33591 assessed as inhibition of bacterial growth incubated for 22 to 24 hrs; conditions: time 22-24 hrs
Method in brief: (§2)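 Broth microdilution MIC. Strains were subcultured on Soybean Casein Digest Agar, and inocula were taken from mid-log culture, adjusted to McFarland (~10⁸ CFU/mL), then diluted to ~10⁵ CFU/mL. Serial dilutions ran from 64 to 0.03 µg/mL. Plates were incubated 22–24 h at 37 °C, in triplicate. MIC was the lowest concentration with no visible growth.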

[3] = test system: Staphylococcus epidermidis; assay: Antibacterial activity against clinical isolate methicillin resistant Staphylococcus epidermidis AB 735 assessed as inhibition of bacterial growth incubated for 22 to 24 hrs; conditions: time 22-24 hrs
[4] = test system: Enterococcus faecalis; assay: Antibacterial activity against vancomycin resistant Enterococcus faecalis ATCC 700802 assessed as inhibition of bacterial growth incubated for 22 to 24 hrs; conditions: time 22-24 hrs; method in brief: as §2
[5] = test system: Enterococcus faecium; assay: Antibacterial activity against Enterococcus faecium ATCC 49624 assessed as inhibition of bacterial growth incubated for 22 to 24 hrs; conditions: time 22-24 hrs; method in brief: as §1
[6] = test system: Escherichia coli; assay: Antibacterial activity against clinical isolate Escherichia coli AB 117 assessed as inhibition of bacterial growth incubated for 22 to 24 hrs; conditions: time 22-24 hrs
[7] = test system: Klebsiella pneumoniae; assay: Antibacterial activity against clinical isolate Klebsiella pneumoniae AB 356 assessed as inhibition of bacterial growth incubated for 22 to 24 hrs; conditions: time 22-24 hrs
[8] = test system: Pseudomonas aeruginosa; assay: Antibacterial activity against clinical isolate Pseudomonas aeruginosa AB 645 assessed as inhibition of bacterial growth incubated for 22 to 24 hrs; conditions: time 22-24 hrs
[9] = test system: Acinetobacter baumannii; assay: Antibacterial activity against clinical isolate Acinetobacter baumannii BAA 747 assessed as inhibition of bacterial growth incubated for 22 to 24 hrs; conditions: time 22-24 hrs
[10] = test system: Moraxella catarrhalis; assay: Antibacterial activity against Moraxella catarrhalis ATCC 25238 assessed as inhibition of bacterial growth incubated for 22 to 24 hrs; conditions: time 22-24 hrs; method in brief: as §1
[11] = test system: Mycolicibacterium smegmatis; assay: Antibacterial activity against Mycobacterium smegmatis ATCC 607 assessed as inhibition of bacterial growth incubated for 2 days by CLSI protocol based broth microdilution method; conditions: ATCC 607, 48 h, time 2 day
Method in brief: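 CLSI broth microdilution in Middlebrook 7H9 with 10% ADC. Compounds are dissolved in DMSO at 4.0 mg/mL (stock) and serially diluted from 64 to 0.015 µg/mL. Inoculum is ~10⁵ CFU/mL, checked by plating on 7H11 agar. Rifampin and levofloxacin are positive controls; drug-free broth with DMSO is the negative control. Growth inhibition is read after 2 days at 37 °C as MIC.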

[12] = test system: Mycobacterium tuberculosis; assay: Antibacterial activity against Mycobacterium tuberculosis H37Rv ATCC 25618 assessed as inhibition of bacterial growth incubated for 2 days by CLSI protocol based broth microdilution method; conditions: H37Rv ATCC 25618, 48 h, time 2 day

Row | Compound | MIC [1] | MIC [2] | MIC [3] | MIC [4] | MIC [5] | MIC [6] | MIC [7] | MIC [8] | MIC [9] | MIC [10] | MIC [11] | MIC [12]
1 | COc1ccc2nc(CN3CCN(C(=O)C4CCC4)CC3)cc(OC)c2c1 | > 64 µg/mL | > 64 µg/mL | > 64 µg/mL | > 64 µg/mL | > 64 µg/mL | > 64 µg/mL | > 64 µg/mL | > 64 µg/mL | > 64 µg/mL | 2 µg/mL (≈ 5.41 µM) | > 64 µg/mL | > 64 µg/mL
2 | COc1ccc(S(=O)(=O)N2CCN(Cc3cc(OC)c4cc(F)ccc4n3)CC2)cc1 | > 64 µg/mL | > 64 µg/mL | > 64 µg/mL | > 64 µg/mL | > 64 µg/mL | > 64 µg/mL | > 64 µg/mL | > 64 µg/mL | > 64 µg/mL | > 64 µg/mL | > 64 µg/mL | > 64 µg/mL
3 | COc1cc(CN2CCN(S(=O)(=O)c3ccc(NC(C)=O)cc3)CC2)nc2ccc(F)cc12 | > 64 µg/mL | > 64 µg/mL | 64 µg/mL (≈ 135 µM) | > 64 µg/mL | > 64 µg/mL | > 64 µg/mL | > 64 µg/mL | > 64 µg/mL | > 64 µg/mL | 32 µg/mL (≈ 67.7 µM) | > 64 µg/mL | > 64 µg/mL
4 | COc1ccc2nc(CN3CCN(C(=O)c4c(Cl)cccc4Cl)CC3)cc(OC)c2c1 | > 64 µg/mL | > 64 µg/mL | > 64 µg/mL | > 64 µg/mL | > 64 µg/mL | > 64 µg/mL | > 64 µg/mL | > 64 µg/mL | > 64 µg/mL | > 64 µg/mL | > 64 µg/mL | > 64 µg/mL
5 | COc1ccc2nc(CN3CCN(S(=O)(=O)c4c(F)c(F)c(F)c(F)c4F)CC3)cc(OC)c2c1 | > 64 µg/mL | > 64 µg/mL | > 64 µg/mL | > 64 µg/mL | > 64 µg/mL | > 64 µg/mL | > 64 µg/mL | > 64 µg/mL | > 64 µg/mL | > 64 µg/mL | > 64 µg/mL | > 64 µg/mL
6 | COc1ccc2nc(CN3CCN(S(=O)(=O)c4ccc(F)cc4)CC3)cc(OC)c2c1 | > 64 µg/mL | > 64 µg/mL | > 64 µg/mL | > 64 µg/mL | > 64 µg/mL | > 64 µg/mL | > 64 µg/mL | > 64 µg/mL | > 64 µg/mL | > 64 µg/mL | > 64 µg/mL | > 64 µg/mL
7 | COc1ccc2nc(CN3CCN(C(=O)c4ccc(Cl)cc4Cl)CC3)cc(OC)c2c1 | > 64 µg/mL | > 64 µg/mL | > 64 µg/mL | > 64 µg/mL | > 64 µg/mL | > 64 µg/mL | > 64 µg/mL | > 64 µg/mL | > 64 µg/mL | > 64 µg/mL | > 64 µg/mL | > 64 µg/mL
8 | O=C(O)c1cn(C2CC2)c2cc(N3CCNCC3)c(F)cc2c1=O [CIPROFLOXACIN] | 0.5 µg/mL (≈ 1.51 µM) | 1 µg/mL (≈ 3.02 µM) |  | 0.5 µg/mL (≈ 1.51 µM) | 2 µg/mL (≈ 6.04 µM) |  |  |  |  | 0.03 µg/mL (≈ 0.0905 µM) |  | 
9 | C[C@H]1COc2c(N3CCN(C)CC3)c(F)cc3c(=O)c(C(=O)O)cn1c23.C[C@H]1COc2c(N3CCN(C)CC3)c(F)cc3c(=O)c(C(=O)O)cn1c23.O [LEVOFLOXACIN] |  |  |  |  |  |  |  |  |  |  | 0.125 µg/mL | 2 µg/mL
10 | CC(=O)NC[C@H]1CN(c2ccc(N3CCOCC3)c(F)c2)C(=O)O1 [LINEZOLID] |  |  | 8 µg/mL (≈ 23.7 µM) |  | 4 µg/mL (≈ 11.9 µM) | 8 µg/mL (≈ 23.7 µM) | > 64 µg/mL | > 64 µg/mL | > 64 µg/mL | 4 µg/mL (≈ 11.9 µM) |  | 
11 | CO[C@H]1/C=C/O[C@@]2(C)Oc3c(C)c(O)c4c(O)c(c(/C=N/N5CCN(C)CC5)c(O)c4c3C2=O)NC(=O)/C(C)=C\C=C\[C@H](C)[C@H](O)[C@@H](C)[C@@H](O)[C@@H](C)[C@H](OC(C)=O)[C@@H]1C [RIFAMPIN] |  |  |  |  |  |  |  |  |  |  | 0.5 µg/mL (≈ 0.608 µM) | 4 µg/mL (≈ 4.86 µM)
12 | COc1cc(Cc2cnc(N)nc2N)cc(OC)c1OC [TRIMETHOPRIM] | 4 µg/mL (≈ 13.8 µM) | 8 µg/mL (≈ 27.6 µM) | > 8 µg/mL | 0.25 µg/mL (≈ 0.861 µM) | 0.03 µg/mL (≈ 0.103 µM) | 16 µg/mL (≈ 55.1 µM) | 2 µg/mL (≈ 6.89 µM) | > 8 µg/mL | > 8 µg/mL | 4 µg/mL (≈ 13.8 µM) |  | 
